Among the data in ChEMBL document CHEMBL1142064, “Concentration-dependent effects of caspofungin on the metabolic activity of Aspergillus species” (2007) are minimal effective concentration, Activity and MMC values, retold here.

Common to all, as to type: functional
The test system of experiment [1] is Aspergillus fumigatus. Put plainly: Antifungal activity against Aspergillus fumigatus after 48 hrs. Particulars: read-out: MEC. Summed up: (§1)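 Broth microdilution following CLSI M38-A in RPMI 1640 with l-glutamine, no bicarbonate, buffered to pH 7.0 with 0.165 M MOPS. Caspofungin twofold dilutions, 0.008 to 8 μg/ml final. Inoculum 2.5 × 10⁴ conidia/ml of clinical isolates. Incubation 37°C for 48 h. MEC read microscopically as the lowest concentration giving short, stubby, highly branched hyphae. Run in triplicate.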

Experiment [2] relates to Aspergillus terreus. Description: Antifungal activity against Aspergillus terreus after 48 hrs. The following applies: read-out: MEC. In a few lines: as §1
Experiment [3] concerns Aspergillus flavus. Description: Antifungal activity against Aspergillus flavus after 48 hrs. Particulars: read-out: MEC. Summed up: as §1
Experiment [4] deals with Aspergillus fumigatus. Put plainly: Metabolic activity of Aspergillus fumigatus at 0.5 ug/ml after 2 hrs by XTT assay relative to control. Summed up:
(§2)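 Wells from the 48 h caspofungin microdilution (0.008 to 8 μg/ml) were read right after microscopic MEC reading. XTT plus menadione was added to final 100 μg/ml XTT and 6.25 μM menadione, then incubated 2 h at 37°C and shaken. Absorbance read at 450 nm with 630 nm reference. Percent metabolic activity = background-subtracted drug well / background-subtracted drug-free control × 100. Triplicate.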

For experiment [5], the system named is Aspergillus terreus. Description: Metabolic activity of Aspergillus terreus at 0.5 ug/ml after 2 hrs by XTT assay relative to control. In a few lines:
as §2

Experiment [6] relates to Aspergillus flavus. Description: Metabolic activity of Aspergillus flavus at 0.25 ug /ml using after 2 hrs by XTT assay relative to control. In a few lines: as §2
For experiment [7], the system named is Aspergillus fumigatus. Put plainly: Metabolic activity of Aspergillus fumigatus by XTT assay relative to control. Summed up: as §2
Experiment [8] deals with Aspergillus terreus. Put plainly: Metabolic activity of Aspergillus terreus by XTT assay relative to control. Summed up:
as §2

The subject of experiment [9] is Aspergillus fumigatus. Put plainly: Metabolic activity of Aspergillus fumigatus at 0.75 ug/ml after 2 hrs by XTT assay relative to control. Summed up:
as §2

For experiment [10], the system named is Aspergillus terreus. Put plainly: Metabolic activity of Aspergillus terreus at 1 ug/ml after 2 hrs by XTT assay relative to control. Summed up: as §2
Experiment [11] concerns Aspergillus flavus. Put plainly: Metabolic activity of Aspergillus flavus at 2 ug /ml after 2 hrs by XTT assay relative to control. Summed up: as §2
The test system of experiment [12] is Aspergillus fumigatus. Put plainly: Metabolic activity of Aspergillus fumigatus at 8 ug/ml by XTT assay relative to control. Summed up:
(§3)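 Optimized XTT read-out (100 μg/ml XTT, 6.25 μM menadione, 2 h at 37°C) applied after 48 h caspofungin exposure. Percent metabolic activity in the 8 μg/ml well, calculated as background-corrected absorbance (450/630 nm) relative to the drug-free control. Compared within each species against the value at the concentration giving the lowest activity.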

In experiment [13] the test system is Aspergillus terreus. Description: Metabolic activity of Aspergillus terreus at 8 ug/ml by XTT assay relative to control. In a few lines: as §3
In experiment [14] the test system is Aspergillus flavus. Put plainly: Metabolic activity of Aspergillus flavus at 8 ug/ml by XTT assay relative to control. In a few lines: as §3
Experiment [15] deals with Aspergillus fumigatus. Description: Metabolic activity of Aspergillus fumigatus determined as X-MEC relative to control. Summed up: (§4)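 X-MEC: lowest caspofungin concentration whose percent metabolic activity (optimized XTT, 100 μg/ml XTT, 6.25 μM menadione, 2 h, after 48 h incubation) is at or below a species-specific cutoff. Cutoffs were tested in 5% steps around the species median activity at the microscopic MEC and chosen for best ±1 dilution agreement with the microscopic MEC.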

Experiment [16] relates to Aspergillus terreus. Put plainly: Metabolic activity of Aspergillus terreus determined as X-MEC relative to control. In a few lines:
as §4

Experiment [17] concerns Aspergillus flavus. Put plainly: Metabolic activity of Aspergillus flavus determined as X-MEC relative to control. Summed up:
as §4

As for `CC[C@H](C)C[C@H](C)CCCCCCCCC(=O)N[C@H]1C[C@@H](O)[C@@H](NCCN)NC(=O)[C@@H]2[C@@H](O)CCN2C(=O)[C@H]([C@H](O)CCN)NC(=O)[C@H]([C@H](O)[C@@H](O)c2ccc(O)cc2)NC(=O)[C@@H]2C[C@@H](O)CN2C(=O)[C@H]([C@@H](C)O)NC1=O` [CASPOFUNGIN], the minimal effective concentration in the experiment on Aspergillus fumigatus [1] stood at 0.5 µg/mL; with Aspergillus terreus [2] it was 0.5 µg/mL; in the experiment on Aspergillus flavus [3] it was 0.25 µg/mL. Moreover, the Activity in the experiment on Aspergillus fumigatus [4] was determined as 42%; in the experiment on Aspergillus terreus [5], 53%; in the experiment with Aspergillus flavus [6] it was 25%; in the experiment with Aspergillus fumigatus [9], 28%; with Aspergillus terreus [10], 38%; in the experiment with Aspergillus flavus [11] it was 17%. The Activity is 51% with Aspergillus fumigatus [12]; 57% with Aspergillus terreus [13]; 20% in the experiment on Aspergillus flavus [14]; 60% with Aspergillus fumigatus [15]; 65% with Aspergillus terreus [16]; 40% with Aspergillus flavus [17]. In addition, the MMC is 0.75 µg/mL in the experiment with Aspergillus fumigatus [7] and 1 µg/mL in the experiment on Aspergillus terreus [8].
